In ChEMBL document CHEMBL1125837, “Nicotinamide ethers: novel inhibitors of calcium-independent phosphodiesterase and [3H]rolipram binding” (J Med Chem, 1991):

Legend:
Phosphodiesterase 4 [1] = biological target: T1, Phosphodiesterase 4 (Rattus norvegicus, UniProt P14270+P14646+P14644+P54748); test: Inhibition of [3H]rolipram binding to rat brain membranes.; format: cell membranes, Membrane
Outline: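 Rat brain homogenized in ice-cold 50 mM Tris/1.2 mM MgCl2, pH 8.0, washed twice by centrifugation and used at 0.5 mg protein/mL. Incubated with [3H]rolipram and test compound at various concentrations for 30 min at 25 °C, in triplicate. Glass-fiber filtration, three ice-cold washes, scintillation counting. IC50 from semilog plots of percent inhibition vs concentration.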

Phosphodiesterase 4 [2] = biological target: T1, Phosphodiesterase 4; test: Inhibition of [3H]cAMP (NEN NET-275) binding to Calcium-Independent Phosphodiesterase from rat brain.
Outline: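 Enzyme from fresh rat brain (Davis method). Test compound or vehicle with enzyme in [3H]cAMP substrate in Tris-HCl/MgCl2 buffer, 37 °C for 8 min, in triplicate. Stopped by boiling 2 min. Carrier 5'-AMP added; boronate affinity gel separated [3H]-5'-AMP from cAMP, and product counted by scintillation. IC50 from dose-response curves of three log concentrations, each in triplicate.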

Mus musculus = species: Mus musculus; test: Minimal effective peroral dose in mouse reserpine hypothermia test; format: functional; details: po, read-out: MED

SMILES | IC50 (Phosphodiesterase 4 [1]) | IC50 (Phosphodiesterase 4 [2]) | minimal effective dose (Mus musculus)
COC(=O)c1cccc(Oc2ncccc2C(=O)NCc2ccccc2)c1 | 6.6 µM | 1.4 µM | 0.001 mg/kg
O=C(NCc1ccccc1)c1cccnc1Oc1cccc(C(F)(F)F)c1 | 54 µM | 6.5 µM | 3.2 mg/kg
O=C(NCc1ccccc1)c1cccnc1Oc1ccccc1 | 49 µM | 1.8 µM | 0.32 mg/kg
O=C(NCc1ccccc1)c1cccnc1Oc1ccc(F)cc1 | 37 µM | 2.9 µM | 0.01 mg/kg
N#Cc1cccc(Oc2ncccc2C(=O)NCc2ccccc2)c1 | 22 µM | 9.8 µM | 0.1 mg/kg
CC(C)NC(=O)c1cccnc1Oc1ccc(F)cc1 | 26 µM | 3.1 µM | 0.001 mg/kg
O=C(NCc1ccccc1)c1cccnc1Oc1ccccc1F | > 100 µM | 10 µM | 0.01 mg/kg
O=C(NCc1ccc(F)cc1)c1cccnc1Oc1ccc(F)cc1 | 51 µM | 4 µM | 0.01 mg/kg
COc1ccc(CNC(=O)c2cccnc2Oc2ccc(F)cc2)cc1 | 26 µM | 0.73 µM | 3.2 mg/kg
O=C(NCc1ccccc1)c1cccnc1OC1CC2CCC1C2 (stereo unspecified) | 27 µM | 0.22 µM | 1 mg/kg
O=C(NCc1ccccc1)c1cccnc1Oc1cccc(F)c1 | 29 µM | 1.8 µM | 0.01 mg/kg
O=C(Nc1ccccc1)c1cccnc1Oc1ccc(F)cc1 | 43 µM | 2.2 µM | 0.001 mg/kg
O=C(NCc1ccccc1)c1cccnc1Oc1ccc(Cl)c(Cl)c1 | 19 µM | 2.2 µM | > 3.2 mg/kg
COc1ccccc1Oc1ncccc1C(=O)NCc1ccccc1 | > 100 µM | > 10 µM | > 3.2 mg/kg
COc1ccc(Oc2ncccc2C(=O)NCc2ccccc2)cc1 | 100 µM | 3.1 µM | 0.01 mg/kg
Cc1ccc(CNC(=O)c2cccnc2Oc2ccc(F)cc2)cc1 | 25 µM | 0.54 µM | 0.001 mg/kg
COc1cccc(Oc2ncccc2C(=O)NCc2ccccc2)c1 | 23 µM | 2.5 µM | 0.01 mg/kg
